Assay results published in ChEMBL document CHEMBL1125931, “Fluorescent markers for hypoxic cells: a study of nitroaromatic compounds, with fluorescent heterocyclic side chains, that undergo bioreductive binding” (J Med Chem, 1991).

Columns and labels:
[1] = Binding of fluorescence moiety to hypoxic cells measured in flow cytometry assay at conc of 10e-4 M.; type: functional, Cricetulus griseus
How it was run: (§1)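 V79 379A Chinese hamster cells (suspension culture, MEM with 7.5% fetal calf serum) incubated at 37 °C with 10^-4 M drug under aerobic or hypoxic gassing (air or N2, each + 5% CO2); DMSO final ≤1%. Flow cytometry after 6 h: excitation 365 nm, emission >390 or 410 nm; naphthalimides excited 458 nm, emission 510–560 nm. Mean fluorescence, arbitrary units, normalized for PMT gain and laser power.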

[2] = Binding of fluorescence moiety to oxic cells measured in flow cytometry assay at conc of 10e-4 M.; type: functional, Cricetulus griseus; how it was run: as §1
[3] = Cellular content after 4 hr incubation with compound under aerobic condition at 37 C.; type: functional; details: Cricetulus griseus
How it was run: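 Aerobic V79 Chinese hamster cells exposed to 10^-4 M extracellular drug for 4 h at 37 °C, then washed with PBS. Cell content measured by HPLC with an acetonitrile gradient, 50–75% over 10 min with 390 nm detection or 30–50% with 340 nm detection depending on compound. Reported as fmol per cell; about 0.1 fmol/cell corresponds to equilibration with the extracellular space.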

Compound	Fluorescence Intensity [1]	Fluorescence Intensity [2]	Uptake [3]
COc1cc2oc(=O)cc(Cn3ccnc3[N+](=O)[O-])c2cc1OC	1461	64	
COc1cc2nc(N3CCN(CC(O)Cn4ccnc4[N+](=O)[O-])CC3)nc(N)c2cc1OC (centres undefined)	85	39	
COc1ccc2cc(Cn3ccnc3[N+](=O)[O-])c(=O)oc2c1	203	85	
Nc1ccc2c3c(cccc13)C(=O)N(CCCCCn1ccnc1[N+](=O)[O-])C2=O	235	42	93 fmol/cell
COc1ccc2cc(C(=O)NCCN(CCO)CC(O)Cn3ccnc3[N+](=O)[O-])c(=O)oc2c1 (centres undefined)	412	24	
Nc1ccc2c3c(cccc13)C(=O)N(CCCn1ccnc1[N+](=O)[O-])C2=O	335	17	98 fmol/cell
COc1ccc2c(Cn3ccnc3[N+](=O)[O-])cc(=O)oc2c1	361	24	
CC(=O)Nc1ccc2c3c(cccc13)C(=O)N(CCCn1ccnc1[N+](=O)[O-])C2=O	37	12	0.04 fmol/cell
O=C(CNCCCN(CCO)CCO)Nc1ccc2c3c(cccc13)C(=O)N(CCCn1ccnc1[N+](=O)[O-])C2=O	24	13	< 0.005 fmol/cell
Nc1ccc2c3c(cccc13)C(=O)N(CCCCCCCCCn1ccnc1[N+](=O)[O-])C2=O	263	78	105 fmol/cell
COc1cc2cc(Cn3ccnc3[N+](=O)[O-])c(=O)oc2cc1OC	1149	238	
Br.COc1ccc2c(CSCCN)cc(=O)oc2c1	77	19	
